From ChEMBL document CHEMBL4513216, “Probing the Open Global Health Chemical Diversity Library for Multistage-Active Starting Points for Next-Generation Antimalarials” (ACS Infect Dis, 2020) come the findings set out here.

A short description of the data set: Toxicity liver stage against HepG2, at 10uM. The format is cell-based. On the set-up: test concentration 10 uM, cell line HepG2-A16-CD81EGFP. As to conditions: human, HepG2-A16-CD81EGFP cells; read-out: INHIBITION
In short, it runs like this:
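Uninfected HepG2-A16-CD81EGFP cells, 3 × 10^3 per well, 1536-well, plated on prespotted compound at 10 μM final, parasite-free screening media added to match infected plates; puromycin 10 μM positive, DMSO 0.5% negative; run in parallel with 48 h PbLuc assay at 37 °C, 5% CO2; viability by CellTiter-Glo luminescence, normalized to controls.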
As for `Cc1c(C)n2c(SCC(=O)N3CCOCC3)nnc2[nH]c1=O`, the cytotoxicity at 10 µM worked out at 3.26%.

On to `O=C(O)C1CCCN(c2nc3c(-c4ccccc4)csc3c(=O)[nH]2)C1` (stereo not drawn), for which the cytotoxicity at 10 µM was -10.1%.

With `C1CCN(c2nc(N3CCOCC3)nc3[nH]nnc23)CC1`, the cytotoxicity at 10 µM turned out to be 8.95%.

For the compound `O=C(Cn1ccc2ccccc21)N1CCC(Oc2ncccc2Br)CC1`, the cytotoxicity at 10 µM was 4.51%.

With `COc1ncc(NC(=O)c2ccco2)c(OC)n1`, the cytotoxicity at 10 µM is -3.74%.

Turning to `O=C(Nc1ccc2c(c1)OCO2)Nc1cnn(C2CCOCC2)c1`, the cytotoxicity at 10 µM was -8.54%.

With `COCc1cnc2n1CCN(S(=O)(=O)N(C)C)C2C` (stereo not drawn), the cytotoxicity at 10 µM is 16.8%.

Regarding `CC(C)n1ccc(-c2cc(C(=O)NC3CC3)c3ccccn23)n1`, the cytotoxicity at 10 µM is -5.4%.

In the case of `CC(C)CN1C(=O)CO[C@@H]2CN(C(=O)[C@H]3CCCO3)C[C@H]21`, the cytotoxicity at 10 µM was -5.12%.

Regarding `CCCc1noc(C2CCN(C(=O)CCn3nc(C)cc3C)CC2)n1`, the cytotoxicity at 10 µM was determined as 7.47%.

For the compound `CCOc1cc(C(=O)N2CCOCC2)cc2occc12`, the cytotoxicity at 10 µM was -4.92%.

For the compound `Cc1ccc(CN2C(=O)CCC2C(=O)Nc2cnn(C)c2)o1` (stereo not drawn), the cytotoxicity at 10 µM is -3.72%.

For the compound `Oc1ccc(C2Nc3ccccc3C3=NCCCN32)cc1` (stereo not drawn), the cytotoxicity at 10 µM is -39.1%.

Regarding `O=C(N[C@@H]1CCC[C@@H](N2CCOCC2)[C@@H]1O)c1ncccn1`, the cytotoxicity at 10 µM is -25.9%.

For `Cc1noc(C)c1-c1cccc(CC2CCN(C(=O)CN)C2)n1` (stereo not drawn), the cytotoxicity at 10 µM is -3.36%.

For the compound `Cc1cccc(Nc2nccnc2C2CCCN(CC(=O)N(C)C)C2)n1` (stereo not drawn), the cytotoxicity at 10 µM is -3.03%.

Take `Cc1n[nH]c(C)c1-c1nccnc1CC1CCN(C(C)C)CC1`: the cytotoxicity at 10 µM was -5.36%.

Regarding `CC1CCCCN1c1nc2c(c(=O)[nH]1)CCN(Cc1ccccn1)C2` (stereo not drawn), the cytotoxicity at 10 µM is -10.7%.

`COc1cnc(C2(O)CCN(C(=O)c3scnc3C)CC2)c(OC)n1`: the cytotoxicity at 10 µM is -6.41%.

`Cc1nccn1-c1cccc(C2CCCN(C3CCCC3)C2)n1` (stereo not drawn): the cytotoxicity at 10 µM was -12.7%.

`Cc1cncc(C2CCCN(C(=O)c3cn(C)nc3C)C2)n1` (stereo not drawn): the cytotoxicity at 10 µM is -7.91%.

For `CC(=O)N1CCCC(c2cccc(-n3ccnc3)n2)C1` (stereo not drawn), the cytotoxicity at 10 µM is -9.08%.

Turning to `COc1ccc(CN2C[C@@H](O)[C@](O)(CNC(=O)c3ccccn3)C2)cc1`, the cytotoxicity at 10 µM was determined as 8.46%.

As for `O=C1NCc2ccccc2CC12CCN(Cc1ccccc1Cl)CC2`, the cytotoxicity at 10 µM turned out to be 5.86%.

On to `OCc1cccc(OCc2ccon2)c1`, for which the cytotoxicity at 10 µM amounted to 0.266%.

Turning to `CC(C)CN(C(=O)COc1ccc(C(N)=O)cc1)C1CCN(C)CC1`, the cytotoxicity at 10 µM is -3.24%.

Take `CN(C)c1ncc(NC(=O)c2cccc(Nc3cnn(C)c3)c2)cn1`: the cytotoxicity at 10 µM is -2.93%.

With `COCC(C)NC(=O)c1sccc1-n1cnnn1` (stereo not drawn), the cytotoxicity at 10 µM is -0.132%.

Take `CC(C)c1nc(C(=O)N(C)c2ccc(Br)cn2)cs1`: the cytotoxicity at 10 µM turned out to be 7.84%.

As to `COc1cccc(-c2nc(CNCCc3cccnc3)cs2)c1`, the cytotoxicity at 10 µM is -1.77%.

For the compound `Cc1nc(-c2ccc(CC(=O)N3CCNC(=O)C3)cc2)cs1`, the cytotoxicity at 10 µM turned out to be 6.14%.

Regarding `CC(=O)NCCCNCc1ccc(Cl)c2cccnc12`, the cytotoxicity at 10 µM was -3.17%.

Regarding `COc1cccnc1NC(=O)COc1c(C)cccc1C`, the cytotoxicity at 10 µM was determined as 0.819%.

Regarding `COc1cccc(NC(=O)NC(C)(C)c2noc(C)n2)c1`, the cytotoxicity at 10 µM was determined as 7.35%.

In the case of `CCC1CN(Cc2nnc(C3CC3)o2)CCN1CCOC` (stereo not drawn), the cytotoxicity at 10 µM was found to be 3.13%.

As to `CSCC(CCO)NC(=O)Nc1cccc(Br)c1C` (stereo not drawn), the cytotoxicity at 10 µM is -3.7%.

With `CC(C)c1ncc2c(n1)CN(Cc1nc3c(F)cccc3[nH]1)CC2`, the cytotoxicity at 10 µM is 1.09%.

Consider `Cn1c(SCC(O)COCc2ccccc2Cl)nnc1C1CC1` (stereo not drawn), for which the cytotoxicity at 10 µM is -2.24%.

As for `N#Cc1nccnc1NC1CCN(c2ccccc2OC(F)F)C1` (stereo not drawn), the cytotoxicity at 10 µM worked out at 12.8%.

On to `CCN(C(=O)c1ccc2nncn2c1)C(C)Cc1ccc(OC)cc1` (stereo not drawn), for which the cytotoxicity at 10 µM was -5.53%.

`Cn1cc(CCCNS(=O)(=O)N2CCCC2c2ccco2)cn1` (stereo not drawn): the cytotoxicity at 10 µM was 9.38%.

`CCN(CC)c1ccc(NC(=O)NCC2(C(N)=O)CCOCC2)cn1`: the cytotoxicity at 10 µM is 7.15%.

Take `CC(=O)c1ccc(OCC(=O)NS(=O)(=O)c2ccc(Cl)s2)cc1`: the cytotoxicity at 10 µM is 1.77%.

As to `COc1ccc(CCn2cnnc2[S+](C)[O-])cc1` (stereo not drawn), the cytotoxicity at 10 µM amounted to 3.4%.

On to `CC(=O)N(C)c1nc(Cn2nnnc2C2CCCC2)cs1`, for which the cytotoxicity at 10 µM came to 2.11%.

As for `CC(C)N(CCCNC(=O)C1CCCN(C(N)=O)C1)S(C)(=O)=O` (stereo not drawn), the cytotoxicity at 10 µM is -8.51%.

Regarding `CC(C)OCCN1CCN(c2ccc(Cl)cn2)CC1`, the cytotoxicity at 10 µM was -1.67%.

On to `COc1ccccc1CNCc1nn(-c2ccccc2)c2c1CCC2`, for which the cytotoxicity at 10 µM came to 34.4%.

With `O=C(Cn1ncc2ccccc21)Nc1ccnn1CC1CCOC1` (stereo not drawn), the cytotoxicity at 10 µM stood at 3.03%.

Take `COc1ccc2c(c1)CC(NCCCn1cc(C)cn1)CC2` (stereo not drawn): the cytotoxicity at 10 µM worked out at 18%.

`CC1(C)Cc2ccc(C(=O)NC3CCS(=O)(=O)C3)c(O)c2O1` (stereo not drawn): the cytotoxicity at 10 µM was found to be 0.329%.

With `O=C(CCC1CCCO1)NCCCC(=O)Nc1ccc(Cl)cc1` (stereo not drawn), the cytotoxicity at 10 µM is -0.649%.

Take `CN(Cc1ccc(F)cc1)C(=O)NCC1(N2CCOCC2)CCSC1` (stereo not drawn): the cytotoxicity at 10 µM is -21.9%.

For the compound `O=C(NCCOc1ccc(F)c(F)c1)NCc1ccncc1`, the cytotoxicity at 10 µM is -8.25%.

Turning to `N#Cc1ccc(OCCNc2cccc(C(=O)N3CCOCC3)c2)cc1`, the cytotoxicity at 10 µM is -2.96%.

For the compound `O=C(Nc1cccc(CN2CCOC2=O)c1)N1CCSCC1`, the cytotoxicity at 10 µM was -11.3%.

`CCc1cnc(CN(C)C2CCN(CCS(C)(=O)=O)C2)o1` (stereo not drawn): the cytotoxicity at 10 µM is -3.94%.

On to `CN(C)C(=O)N1CC(C(=O)NCC2CC2)C2(CCOCC2)C1` (stereo not drawn), for which the cytotoxicity at 10 µM was -95.1%.

`CC(=O)N1CCC(n2nccc2-c2cnc(N)nc2)CC1`: the cytotoxicity at 10 µM amounted to 1.3%.

In the case of `Cc1cc2c(=O)n(CCSc3cnn[nH]3)cnc2s1`, the cytotoxicity at 10 µM was 10.1%.

With `CC(Cn1ccnc1)NCc1ccc2nonc2c1` (stereo not drawn), the cytotoxicity at 10 µM is 2.57%.

As to `COc1cccc2c1OCCCN(Cc1ncccc1C(=O)O)C2`, the cytotoxicity at 10 µM is 4.12%.

For the compound `Cc1ccccc1C(Nc1ncnc2c1CCNC2)c1ccccc1` (stereo not drawn), the cytotoxicity at 10 µM turned out to be 7.78%.

For the compound `CCn1cc(-c2n[nH]c(=O)n2-c2ccc3c(c2)OCO3)c(C)n1`, the cytotoxicity at 10 µM was 2.25%.

`CCOCc1nccc(-c2ccc(OCC)c(C(=O)O)c2)n1`: the cytotoxicity at 10 µM came to 2.55%.

`Cc1nccc(N2CC[C@@H]3[C@@H](CCC(=O)N3CCc3ccccc3)C2)n1`: the cytotoxicity at 10 µM was 2.19%.

With `Cc1ccccc1SC1CCN(C(=O)[C@@H]2C[C@@H](N)CN2)CC1`, the cytotoxicity at 10 µM was -7.69%.

Consider `O=C1[C@@H]2CN(c3ncnc4[nH]ccc34)C[C@]2(C(=O)O)CN1CC1CC1`, for which the cytotoxicity at 10 µM is 2.62%.

For `O=C(CN1C(=O)CCNC1=O)N1CCC2(CCc3ccccc32)CC1`, the cytotoxicity at 10 µM was -11.2%.

With `N[C@H]1CN(C(=O)c2ccc(CO)cc2)C[C@@H]1C1CC1`, the cytotoxicity at 10 µM worked out at 2.56%.

Take `CNc1cc(-c2ccccc2CN)c2cc[nH]c2n1`: the cytotoxicity at 10 µM was -1.43%.

Regarding `COC(=O)CCNC(=O)c1coc(COc2ccc(F)cc2)n1`, the cytotoxicity at 10 µM is -4.1%.

For `CCn1ccnc1CN1CCCN(CC2CC2)C(C(C)C)C1` (stereo not drawn), the cytotoxicity at 10 µM turned out to be 2.63%.

`Cc1cc(C)c(-n2cccn2)c(CN2CCOCC(CN(C)C)C2)c1` (stereo not drawn): the cytotoxicity at 10 µM was -8.83%.

As to `O=C1O[C@@H]2CN(Cc3cc4ccccc4s3)C[C@@H]2N1Cc1ccccn1`, the cytotoxicity at 10 µM came out at 10.2%.

For `CSCCc1nc(C(C)C)nn1-c1ccncc1C`, the cytotoxicity at 10 µM came to 1.63%.

In the case of `CCN(CC)C1CCN(c2nccc(C3CCCC3)n2)C1` (stereo not drawn), the cytotoxicity at 10 µM was -12.7%.

For the compound `CCN(C)CC(=O)N1CCC(c2cc(N3CCOCC3)nc(C)n2)CC1`, the cytotoxicity at 10 µM came to 6.9%.

Turning to `COCc1nc(CN2CC(=O)N(C)c3ccccc3C2=O)no1`, the cytotoxicity at 10 µM is -6.03%.

With `CN1C[C@H]2CNC[C@@]2(C(=O)NC2CCN(c3ncccc3C#N)CC2)C1`, the cytotoxicity at 10 µM is -0.766%.

With `CC(C)[C@H]1CN(S(=O)(=O)c2cccnc2)C[C@@H]1N`, the cytotoxicity at 10 µM was 1.31%.

For the compound `Cc1ccc(-c2ccnc(N3CCC4(CCO4)CC3)n2)c(C)n1`, the cytotoxicity at 10 µM is 2.05%.

As for `Cc1cccc(-c2ncc(CNC(C)Cc3ccncc3)cn2)c1` (stereo not drawn), the cytotoxicity at 10 µM is -8.18%.

As to `c1ccc(COc2ccccc2NC2CCOCC2)nc1`, the cytotoxicity at 10 µM worked out at 2.2%.

Regarding `Cc1nc(C)c(C(=O)N2CCCC(C(=O)c3nccn3C)C2)s1` (stereo not drawn), the cytotoxicity at 10 µM stood at 2.3%.

`CCCc1cc(=O)[nH]c(-c2ccccc2CN(C)CCC(C)C)n1`: the cytotoxicity at 10 µM worked out at 3.53%.

As for `CCN1CCN(C(=O)COc2ccc(CN(C)S(C)(=O)=O)cc2)CC1`, the cytotoxicity at 10 µM was 3.3%.

On to `Cc1cnccc1NCCn1ccnc1C1CCOC1` (stereo not drawn), for which the cytotoxicity at 10 µM came out at 3.8%.

As for `CCCc1cc(NCCC2CCCOC2)n2nccc2n1` (stereo not drawn), the cytotoxicity at 10 µM was 3.63%.

For the compound `N#Cc1ccc(C(=O)N2C[C@@H](CN3CCCC3)C[C@H](CO)C2)cc1`, the cytotoxicity at 10 µM was -2.86%.

On to `Cc1cc(N2CCN(Cc3ccccc3)CC(O)C2)cc(C)n1` (stereo not drawn), for which the cytotoxicity at 10 µM is -17.4%.

As for `CCN1CC2(CCC1=O)CCN(C(=O)c1ccc(Cl)cc1O)CC2`, the cytotoxicity at 10 µM was -12.8%.

In the case of `CN1CC(c2ccccc2)CC12CCN(C(=O)c1ccc(F)cc1)CC2` (stereo not drawn), the cytotoxicity at 10 µM was -12.1%.

With `CCC1CCCN(Cc2nc(N)c3ccccc3n2)C1` (stereo not drawn), the cytotoxicity at 10 µM was -11.2%.

Turning to `COc1ccc(CCCC(=O)N2CCCC(n3cccn3)C2)cc1` (stereo not drawn), the cytotoxicity at 10 µM is -7.36%.

On to `Cc1noc(C)c1C(=O)N1Cc2ncn(C)c2C(COCC(C)C)C1` (stereo not drawn), for which the cytotoxicity at 10 µM was -105%.

`COc1cc(Br)c(CNC2CCCNC2=O)cc1OC` (stereo not drawn): the cytotoxicity at 10 µM came to 1.93%.

As for `CC(C)N(C)Cc1nnc2n1CCCN(S(=O)(=O)C1CC1)C2`, the cytotoxicity at 10 µM is -0.48%.
